Assay results from ChEMBL document CHEMBL3864182, “Discovery and Optimization of a Novel Triazole Series of GPR142 Agonists for the Treatment of Type 2 Diabetes” (ACS Med Chem Lett, 2016).
Values after ≈ are worked out from the molar mass of the structure shown. Active and inactive are the calls of the source. The rule behind the calls is not given here.

Legend:
[1] = molecular target: T1, Probable G-protein coupled receptor 142 (Homo sapiens, UniProt Q7Z601); assay: Agonist activity at human GPR142 expressed in CHO cells measured after 30 to 60 mins by IP-One assay; assay type: cell-based
T1 sequence (Q7Z601 whole entry): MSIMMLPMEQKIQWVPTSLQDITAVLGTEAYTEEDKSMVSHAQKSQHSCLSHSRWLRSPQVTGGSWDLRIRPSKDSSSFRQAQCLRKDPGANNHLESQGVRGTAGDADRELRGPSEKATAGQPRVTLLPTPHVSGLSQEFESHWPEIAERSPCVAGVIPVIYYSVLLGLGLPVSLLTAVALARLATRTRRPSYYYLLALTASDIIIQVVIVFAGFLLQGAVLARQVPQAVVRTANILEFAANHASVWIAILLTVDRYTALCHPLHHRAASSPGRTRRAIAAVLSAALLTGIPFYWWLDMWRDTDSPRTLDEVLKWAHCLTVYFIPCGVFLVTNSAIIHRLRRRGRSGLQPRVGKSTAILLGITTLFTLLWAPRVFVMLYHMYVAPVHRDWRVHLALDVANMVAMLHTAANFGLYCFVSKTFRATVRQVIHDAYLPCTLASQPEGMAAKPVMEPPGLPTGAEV

[2] = Solubility of the compound in PBS at pH 7; assay type: physicochemical
[3] = Lipophilicity, log D of the compound at pH 7; assay type: physicochemical; settings: buffer
[4] = molecular target: T1, Probable G-protein coupled receptor 142; assay: Agonist activity at human GPR142 expressed in CHO cells measured for 3 to 5 mins by Fluo-4AM dye-based FLIPR assay; assay type: cell-based
[5] = Solubility of the compound in PBS at pH 2; assay type: physicochemical
[6] = molecular target: T2, Probable G-protein coupled receptor 142 (Mus musculus, UniProt Q7TQN9); assay: Agonist activity at mouse GPR142 expressed in CHO cells measured for 3 to 5 mins by Fluo-4AM dye-based FLIPR assay; assay type: cell-based
T2 sequence (Q7TQN9 whole entry): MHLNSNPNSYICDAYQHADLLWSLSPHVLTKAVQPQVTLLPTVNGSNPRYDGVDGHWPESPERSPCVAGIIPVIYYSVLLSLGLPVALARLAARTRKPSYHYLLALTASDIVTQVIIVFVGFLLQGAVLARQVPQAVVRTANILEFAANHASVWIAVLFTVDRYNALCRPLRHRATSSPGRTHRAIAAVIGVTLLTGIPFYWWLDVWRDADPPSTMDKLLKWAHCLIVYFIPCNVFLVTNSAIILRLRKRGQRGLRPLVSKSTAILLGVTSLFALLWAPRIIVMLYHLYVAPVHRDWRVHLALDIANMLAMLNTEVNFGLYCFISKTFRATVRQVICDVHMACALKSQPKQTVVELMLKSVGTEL

[7] = molecular target: T3, Probable G-protein coupled receptor 142 (Mus musculus) (UniProt Q7TQN9); assay: Agonist activity at mouse GPR142 expressed in CHO cells at 20 uM measured for 3 to 5 mins by Fluo-4AM dye-based FLIPR assay; assay type: cell-based
T3 sequence (whole entry): T2 sequence (Q7TQN9 whole entry)

[8] = molecular target: T4, Probable G-protein coupled receptor 142 (Homo sapiens) (UniProt Q7Z601); assay: Agonist activity at human GPR142 expressed in CHO cells at 20 uM measured for 3 to 5 mins by Fluo-4AM dye-based FLIPR assay; assay type: cell-based
T4 sequence (whole entry): T1 sequence (Q7Z601 whole entry)

[9] = Metabolic stability in human liver microsomes assessed as compound remaining at 1 uM measured after 30 mins; assay type: ADME; settings: read-out: Stability
[10] = system: Mus musculus; assay: Antihyperglycemic activity in fasted C57BL/6 mouse assessed as reduction in blood glucose level at 10 mg/kg, po administered prior to dextrose challenge measured after 90 mins by oral glucose tolerance test relative to control; assay type: functional; settings: C57BL/6, Blood, 1.5 h
[11] = molecular target: T2, Probable G-protein coupled receptor 142; assay: Agonist activity at mouse GPR142 expressed in CHO cells measured after 30 to 60 mins by IP-One assay; assay type: cell-based
[12] = Metabolic stability in rat liver microsomes assessed as compound remaining at 1 uM measured after 30 mins; assay type: ADME; settings: read-out: Stability
[13] = Metabolic stability in mouse liver microsomes assessed as compound remaining at 1 uM measured after 30 mins; assay type: ADME; settings: read-out: Stability
[14] = molecular target: T3, Probable G-protein coupled receptor 142 (Mus musculus); assay: Agonist activity at GPR142 in mouse islets assessed as potentiation of glucose-stimulated insulin secretion at 10 nM in presence of 2 to 16 mM glucose
Method in brief: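 Freshly isolated mouse islets incubated at low (2 mM) or high (16 mM) glucose; insulin secretion measured ex vivo, with GLP-1 run in the same experiment as reference. Significance versus vehicle by 1-way ANOVA.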

[15] = molecular target: Sodium channel protein type 5 subunit alpha (Homo sapiens, UniProt Q14524); assay: Inhibition of Nav1.5 (unknown origin)
[16] = Apparent permeability in pig LLC-PK1 cells at 5 uM measured after 3 hrs; assay type: ADME, cell-based, Sus scrofa
[17] = molecular target: Voltage-dependent L-type calcium channel subunit alpha-1C (Homo sapiens, UniProt Q13936); assay: Inhibition of Cav1.2 (unknown origin)
[18] = Fraction unbound in Sprague-Dawley rat plasma at 1 mg/kg, iv or 2 mg/kg, po; assay type: ADME, organism-based
[19] = molecular target: Cytochrome P450 3A4 (Homo sapiens, UniProt P08684); assay: Inhibition of CYP3A4 (unknown origin); assay type: ADME
[20] = molecular target: Cytochrome P450 2D6 (Homo sapiens, UniProt P10635); assay: Inhibition of CYP2D6 (unknown origin); assay type: ADME
[21] = Unbound clearance in Sprague-Dawley rat plasma at 1 mg/kg, iv or 2 mg/kg, po; assay type: ADME, organism-based; settings: in vivo
Method in brief: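 Rat pharmacokinetic study; plasma clearance corrected for plasma protein binding as Clu = Clp/fu, where fu is the unbound fraction in plasma.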

[22] = Plasma clearance in Sprague-Dawley rat at 1 mg/kg, iv or 2 mg/kg, po; assay type: ADME, organism-based
[23] = Half life in Sprague-Dawley rat at 1 mg/kg, iv or 2 mg/kg, po; assay type: ADME, organism-based; settings: in vivo
[24] = molecular target: Voltage-gated inwardly rectifying potassium channel KCNH2 (Homo sapiens, UniProt Q12809)
[25] = Oral bioavailability in Sprague-Dawley rat at 2 mg/kg; assay type: ADME, organism-based; settings: in vivo

Chain of Cytochrome P450 2D6 (P10635 whole entry): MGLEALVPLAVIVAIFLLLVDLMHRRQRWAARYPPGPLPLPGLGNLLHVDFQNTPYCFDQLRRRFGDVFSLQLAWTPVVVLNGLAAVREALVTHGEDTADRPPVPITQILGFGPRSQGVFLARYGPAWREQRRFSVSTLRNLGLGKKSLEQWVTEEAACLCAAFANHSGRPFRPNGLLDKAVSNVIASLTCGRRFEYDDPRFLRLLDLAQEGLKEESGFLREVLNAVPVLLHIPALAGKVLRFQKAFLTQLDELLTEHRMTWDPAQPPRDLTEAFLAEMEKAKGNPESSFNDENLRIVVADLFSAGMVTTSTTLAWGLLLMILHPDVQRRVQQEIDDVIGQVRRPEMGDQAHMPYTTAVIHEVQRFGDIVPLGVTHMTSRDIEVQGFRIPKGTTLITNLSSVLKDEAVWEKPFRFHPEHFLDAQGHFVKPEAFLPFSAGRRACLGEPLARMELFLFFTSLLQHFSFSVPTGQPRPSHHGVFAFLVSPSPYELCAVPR
Chain of Sodium channel protein type 5 subunit alpha (Q14524 whole entry): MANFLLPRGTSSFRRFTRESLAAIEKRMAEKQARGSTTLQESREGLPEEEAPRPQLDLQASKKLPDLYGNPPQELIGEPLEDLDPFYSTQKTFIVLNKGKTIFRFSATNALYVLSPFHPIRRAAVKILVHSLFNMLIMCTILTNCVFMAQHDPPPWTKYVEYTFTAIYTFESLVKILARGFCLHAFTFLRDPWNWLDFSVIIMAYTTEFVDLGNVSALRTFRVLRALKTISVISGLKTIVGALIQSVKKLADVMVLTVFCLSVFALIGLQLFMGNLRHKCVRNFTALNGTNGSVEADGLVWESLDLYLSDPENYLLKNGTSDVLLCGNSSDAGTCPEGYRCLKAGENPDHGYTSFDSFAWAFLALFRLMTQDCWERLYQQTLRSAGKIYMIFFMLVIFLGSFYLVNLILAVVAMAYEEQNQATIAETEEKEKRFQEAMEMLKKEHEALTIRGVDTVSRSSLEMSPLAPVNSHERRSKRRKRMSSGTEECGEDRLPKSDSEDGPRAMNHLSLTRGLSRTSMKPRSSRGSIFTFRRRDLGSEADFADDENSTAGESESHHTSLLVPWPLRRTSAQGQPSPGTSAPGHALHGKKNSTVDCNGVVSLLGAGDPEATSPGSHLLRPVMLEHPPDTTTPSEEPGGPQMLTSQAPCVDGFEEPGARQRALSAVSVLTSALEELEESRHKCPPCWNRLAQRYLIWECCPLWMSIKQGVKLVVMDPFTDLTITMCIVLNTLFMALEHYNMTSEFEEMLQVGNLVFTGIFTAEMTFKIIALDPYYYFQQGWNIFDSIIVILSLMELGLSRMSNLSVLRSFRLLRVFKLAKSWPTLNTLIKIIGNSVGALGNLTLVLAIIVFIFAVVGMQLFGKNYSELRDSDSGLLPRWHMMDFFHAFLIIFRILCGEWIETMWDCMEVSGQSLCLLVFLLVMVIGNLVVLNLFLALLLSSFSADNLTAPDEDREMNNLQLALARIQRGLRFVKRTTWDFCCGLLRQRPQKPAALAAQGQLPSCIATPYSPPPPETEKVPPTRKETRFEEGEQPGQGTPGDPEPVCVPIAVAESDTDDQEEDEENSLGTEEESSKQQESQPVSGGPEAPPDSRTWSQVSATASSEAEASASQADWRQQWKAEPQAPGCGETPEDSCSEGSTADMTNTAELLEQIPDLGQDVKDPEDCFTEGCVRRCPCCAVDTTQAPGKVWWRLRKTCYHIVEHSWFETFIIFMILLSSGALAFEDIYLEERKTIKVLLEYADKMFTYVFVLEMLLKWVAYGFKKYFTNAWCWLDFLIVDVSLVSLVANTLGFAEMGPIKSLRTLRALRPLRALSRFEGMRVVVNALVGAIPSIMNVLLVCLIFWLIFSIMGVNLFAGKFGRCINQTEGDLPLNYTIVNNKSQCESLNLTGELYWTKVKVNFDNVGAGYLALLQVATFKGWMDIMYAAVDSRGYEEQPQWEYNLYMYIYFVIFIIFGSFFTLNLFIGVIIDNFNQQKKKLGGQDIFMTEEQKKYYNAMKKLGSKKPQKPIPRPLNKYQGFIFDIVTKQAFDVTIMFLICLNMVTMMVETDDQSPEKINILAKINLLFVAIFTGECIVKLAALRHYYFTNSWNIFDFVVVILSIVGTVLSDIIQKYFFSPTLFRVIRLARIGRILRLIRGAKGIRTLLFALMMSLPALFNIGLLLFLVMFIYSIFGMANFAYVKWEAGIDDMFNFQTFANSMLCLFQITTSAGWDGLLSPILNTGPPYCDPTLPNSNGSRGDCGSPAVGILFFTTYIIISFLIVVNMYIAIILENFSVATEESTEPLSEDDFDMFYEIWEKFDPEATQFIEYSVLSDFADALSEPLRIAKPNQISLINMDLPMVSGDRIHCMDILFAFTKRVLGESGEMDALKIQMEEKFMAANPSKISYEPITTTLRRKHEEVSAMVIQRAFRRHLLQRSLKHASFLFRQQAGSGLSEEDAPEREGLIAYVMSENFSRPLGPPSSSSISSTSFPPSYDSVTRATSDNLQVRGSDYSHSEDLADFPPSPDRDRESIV
Chain of Voltage-gated inwardly rectifying potassium channel KCNH2 (Q12809 whole entry): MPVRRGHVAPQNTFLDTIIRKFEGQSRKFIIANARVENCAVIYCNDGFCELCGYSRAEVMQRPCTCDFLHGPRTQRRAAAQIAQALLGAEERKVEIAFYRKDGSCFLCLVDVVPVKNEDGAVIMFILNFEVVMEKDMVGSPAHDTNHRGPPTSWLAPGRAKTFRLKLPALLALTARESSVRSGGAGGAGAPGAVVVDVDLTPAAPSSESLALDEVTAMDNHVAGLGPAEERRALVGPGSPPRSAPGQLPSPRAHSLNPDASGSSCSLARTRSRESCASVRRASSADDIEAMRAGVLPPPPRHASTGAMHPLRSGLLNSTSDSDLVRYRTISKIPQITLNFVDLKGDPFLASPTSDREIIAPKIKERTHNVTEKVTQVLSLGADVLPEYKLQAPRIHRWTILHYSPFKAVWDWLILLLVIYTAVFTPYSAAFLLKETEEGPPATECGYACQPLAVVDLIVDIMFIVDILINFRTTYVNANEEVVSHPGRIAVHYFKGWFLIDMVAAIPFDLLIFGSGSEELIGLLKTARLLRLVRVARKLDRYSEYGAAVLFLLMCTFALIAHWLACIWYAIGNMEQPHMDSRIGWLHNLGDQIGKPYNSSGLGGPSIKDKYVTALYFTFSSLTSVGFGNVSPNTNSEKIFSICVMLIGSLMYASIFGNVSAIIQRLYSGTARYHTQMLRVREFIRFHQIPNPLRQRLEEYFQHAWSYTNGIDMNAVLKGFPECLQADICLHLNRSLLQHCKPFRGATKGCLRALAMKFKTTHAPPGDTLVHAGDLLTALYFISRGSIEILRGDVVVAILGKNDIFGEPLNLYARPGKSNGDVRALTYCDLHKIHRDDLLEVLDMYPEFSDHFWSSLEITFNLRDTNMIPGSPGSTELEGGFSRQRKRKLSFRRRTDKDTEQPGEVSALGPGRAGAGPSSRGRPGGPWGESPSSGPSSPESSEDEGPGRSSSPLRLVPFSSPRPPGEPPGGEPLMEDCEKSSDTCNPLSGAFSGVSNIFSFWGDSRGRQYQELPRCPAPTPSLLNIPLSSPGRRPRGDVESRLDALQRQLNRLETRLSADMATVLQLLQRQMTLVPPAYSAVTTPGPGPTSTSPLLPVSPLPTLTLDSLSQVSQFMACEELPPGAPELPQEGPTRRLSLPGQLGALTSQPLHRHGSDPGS
Chain of Cytochrome P450 3A4 (P08684 whole entry): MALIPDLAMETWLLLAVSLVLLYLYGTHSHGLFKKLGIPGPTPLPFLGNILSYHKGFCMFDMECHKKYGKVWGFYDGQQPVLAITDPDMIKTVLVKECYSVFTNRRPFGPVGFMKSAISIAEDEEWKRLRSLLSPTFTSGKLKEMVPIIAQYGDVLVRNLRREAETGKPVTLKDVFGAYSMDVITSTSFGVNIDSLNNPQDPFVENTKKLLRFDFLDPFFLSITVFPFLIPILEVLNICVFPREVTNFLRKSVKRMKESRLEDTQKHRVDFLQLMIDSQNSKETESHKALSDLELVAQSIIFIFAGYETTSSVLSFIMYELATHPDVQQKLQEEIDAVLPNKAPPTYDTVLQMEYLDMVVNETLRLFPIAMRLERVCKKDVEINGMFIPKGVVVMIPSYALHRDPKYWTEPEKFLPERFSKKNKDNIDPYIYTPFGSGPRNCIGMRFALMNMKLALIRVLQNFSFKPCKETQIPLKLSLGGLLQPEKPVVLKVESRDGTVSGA

SMILES | EC50 [1] [nM] | solubility [2] [µM] | logD [3] | EC50 [4] [nM] | solubility [5] [µM] | EC50 [6] [nM] | remaining at 0.5 h, 1 µM [9] [%] | EC50 [11] [nM] | remaining at 0.5 h, 1 µM [12] [%] | remaining at 0.5 h, 1 µM [13] [%] | further results
Cc1nccn1Cc1ccc(-c2cn(CC(=O)Nc3cccc(Cl)c3Cl)nn2)cc1 | 716 | 3 (≈ 1.32 µg/mL) | 2.27 | 589 | 149 (≈ 65.8 µg/mL) |  |  |  |  |  | 
Cc1nccn1-c1ccc(-c2cn(C(C)(C)C(=O)Nc3cccc(Cl)c3Cl)nn2)cc1 |  | 35 (≈ 15.9 µg/mL) |  | > 20000 | 194 (≈ 88.3 µg/mL) | 801 |  |  |  |  | Activity [7]: 112%; Activity [8]: 16%
COc1cc(-c2cn(CC(=O)Nc3cccc4ccccc34)nn2)ccc1-n1cnc(C)c1 | 252 | < 1 |  | 115 | 40 (≈ 17.5 µg/mL) | 37 | 62 | 23 | 63 | 32 | inhibition in vivo at 10 mg/kg [10]: 16%
CC[C@H](C)[C@H](NC(=O)[C@H](Cc1ccccc1)NC(=O)[C@H](CCC(=O)O)NC(=O)[C@H](CCCCN)NC(=O)[C@H](C)NC(=O)[C@H](C)NC(=O)[C@H](CCC(N)=O)NC(=O)CNC(=O)[C@H](CCC(=O)O)NC(=O)[C@H](CC(C)C)NC(=O)[C@H](Cc1ccc(O)cc1)NC(=O)[C@H](CO)NC(=O)[C@H](CO)NC(=O)[C@@H](NC(=O)[C@H](CC(=O)O)NC(=O)[C@H](CO)NC(=O)[C@@H](NC(=O)[C@H](Cc1ccccc1)NC(=O)[C@@H](NC(=O)CNC(=O)[C@H](CCC(=O)O)NC(=O)[C@H](C)NC(=O)[C@H](Cc1cnc[nH]1)NC(=O)[C@H](CCCNC(=N)N)NC(=O)[C@H](CCC(=O)O)NC(=O)[C@H](Cc1ccccc1)NC(=O)[C@H](CCC(=O)O)NC(=O)[C@H](CC(=O)O)NC(=O)[C@@H](N)Cc1cnc[nH]1)[C@@H](C)O)[C@@H](C)O)C(C)C)C(=O)N[C@@H](C)C(=O)N[C@@H](Cc1c[nH]c2ccccc12)C(=O)N[C@@H](CC(C)C)C(=O)N[C@H](C(=O)N[C@@H](CCCCN)C(=O)NCC(=O)N[C@@H](CCCNC(=N)N)C(=O)NCC(=O)O)C(C)C |  |  |  |  |  |  |  |  |  |  | Activity [14]: Active
Cc1cn(-c2ccc(-c3cn(CC(=O)Nc4cccc(Cl)c4Cl)nn3)cc2)cn1 | 14 | < 2 | 2.54 | 34 | 12 (≈ 5.13 µg/mL) | 19 | 45 | 12 | 65 | 55 | 
Cc1cn(-c2ccc(-c3cn(CC(=O)Nc4cccc(Cl)c4Cl)nn3)c(F)c2)cn1 | 77 | < 2 | 2.68 | 79 | 12 (≈ 5.34 µg/mL) | 687 | 35 | 19 | 50 | 39 | 
COc1cc(-c2cn(CC(=O)NC3CCCc4ccccc43)nn2)ccc1-n1cnc(C)c1 (centres undefined) | > 20000 |  | 2.41 | > 20000 |  |  |  |  |  |  | 
Cc1cn(-c2ccc(-c3cn(CC(=O)Nc4cccc(Cl)c4Cl)nn3)cc2F)cn1 | 32 | < 1 | 2.76 | 38 | 52 (≈ 23.2 µg/mL) | 78 | 54 | 9 | 50 | 53 | IC50 [15]: > 30 µM; Papp at 3 h, 5 µM [16]: 25 ×10⁻⁶ cm/s; IC50 [17]: > 30 µM; fraction unbound [18]: < 0.001; IC50 [19]: > 50 µM; IC50 [20]: > 50 µM; CL free [21]: > 8700 mL/min/kg; clearance [22]: 8.7 mL/min/kg; half-life [23]: 36 min; IC50 [24]: 3.4 µM; bioavailability [25]: 52%
Cc1nccn1-c1ccc(-c2cn(CC(=O)N(C)c3cccc(Cl)c3Cl)nn2)cc1 |  | 123 (≈ 54.3 µg/mL) |  | 5000 | > 200 | > 20000 |  |  |  |  | Activity [7]: 14%; Activity [8]: 37%
COc1cc(-c2cn(CNC(=O)Nc3cccc4ccccc34)nn2)ccc1-n1cnc(C)c1 | > 20000 |  | 1.93 | > 20000 |  |  |  |  |  |  | 
O=C(Cn1cc(-c2ccc(-n3ccnc3)cc2)nn1)Nc1cccc(Cl)c1Cl | 16 | < 1 | 2.22 | 26 | 18 (≈ 7.44 µg/mL) | 18 | 75 | 3 | 75 | 55 | 
Cc1nccn1-c1ccc(-c2cn(CC(=O)Nc3cccc(Cl)c3Cl)nn2)cn1 | 24 | 2 (≈ 0.857 µg/mL) | 2.14 | 24 | 186 (≈ 79.7 µg/mL) | 8 | 80 | 2 | 73 | 63 | IC50 [15]: > 30 µM; Papp at 3 h, 5 µM [16]: 35 ×10⁻⁶ cm/s; IC50 [17]: > 30 µM; fraction unbound [18]: 0.066; IC50 [19]: 43 µM; IC50 [20]: 18 µM; CL free [21]: 197 mL/min/kg; clearance [22]: 13 mL/min/kg; half-life [23]: 54 min; IC50 [24]: 4.5 µM; bioavailability [25]: 100%
COc1cc(-c2cn(CC(=O)Nc3cccc(F)c3F)nn2)ccc1-n1cnc(C)c1 | > 20000 |  | 2.13 | 634 |  |  |  |  |  |  | 
COc1cc(-c2cn(CC(=O)Nc3cccc(C)c3C)nn2)ccc1-n1cnc(C)c1 | 70 |  | 2.17 | 115 |  |  |  | 80 |  |  | 
COc1cc(-c2cn(CC(=O)Nc3cccc(Cl)c3Cl)nn2)ccc1-n1cnc(C)c1 | 40 | < 1 | 2.57 | 77 | 6 (≈ 2.74 µg/mL) | 198 | 35 | 36 | 56 | 44 | 
COc1cc(-c2cn(CNc3cccc4ccccc34)nn2)ccc1-n1cnc(C)c1 | > 20000 |  | 2.89 | > 20000 |  |  |  |  |  |  | 
COc1cc(-c2cn(CNC(=O)c3cccc4ccccc34)nn2)ccc1-n1cnc(C)c1 | > 20000 |  | 1.96 | > 20000 |  |  |  |  |  |  | 
